Test results taken from article PMC5569645 (ACS Chemical Biology, 2017).
Entries after “also recorded” stand apart in the source; their conditions may differ.

Key:
purified WT NOD2 [1] = biological target: T1, purified WT NOD2 (Homo sapiens, UniProt Q9HC29); test: SPR binding assay, surface-tethered ligands and purified WT NOD2
Procedure, shortened: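 Amine-functionalized peptidoglycan derivatives coupled in separate lanes to carboxylic acid-terminated thioalkane self-assembled monolayers on gold. Purified Flag-tagged human WT NOD2 (insect-cell expressed, used within 3 days) flowed over at pH 6.5. Apparent dissociation constants taken from the adsorption isotherm, not a true KD.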

purified WT NOD2 [2] = biological target: T1, purified WT NOD2; test: Backscattering interferometry; type: binding
Procedure, shortened: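 Purified Flag-tagged human WT NOD2 from baculovirus/insect cells, stored at 4 °C and used within 3 days, at a fixed 10 nM in PBS pH 6.5. Increasing ligand, incubated 40 min at RT in the dark, then read by BSI on a passivated microfluidic chip at 25 °C. Phase change plotted against concentration; purified NOD1 signal under identical conditions subtracted. Single-site fit; run in triplicate, Kd reported as a range.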

[3] = biological target: NOD2 in native membrane vesicles (Homo sapiens, UniProt Q9HC29); type: binding; details: for relative binding strength / binding to NOD2 in the native-membrane environment (in words): BSI; for relative binding strength: NOD2 in native membrane vesicles; for binding to NOD2 in the native-membrane environment (in words): native-membrane vesicles; for BSI signal on titration after preincubation with excess ligand 2: competition binding, membrane vesicles preincubated with ligand 2 (10 μM)
Sequence of NOD2 in native membrane vesicles (Q9HC29 whole entry): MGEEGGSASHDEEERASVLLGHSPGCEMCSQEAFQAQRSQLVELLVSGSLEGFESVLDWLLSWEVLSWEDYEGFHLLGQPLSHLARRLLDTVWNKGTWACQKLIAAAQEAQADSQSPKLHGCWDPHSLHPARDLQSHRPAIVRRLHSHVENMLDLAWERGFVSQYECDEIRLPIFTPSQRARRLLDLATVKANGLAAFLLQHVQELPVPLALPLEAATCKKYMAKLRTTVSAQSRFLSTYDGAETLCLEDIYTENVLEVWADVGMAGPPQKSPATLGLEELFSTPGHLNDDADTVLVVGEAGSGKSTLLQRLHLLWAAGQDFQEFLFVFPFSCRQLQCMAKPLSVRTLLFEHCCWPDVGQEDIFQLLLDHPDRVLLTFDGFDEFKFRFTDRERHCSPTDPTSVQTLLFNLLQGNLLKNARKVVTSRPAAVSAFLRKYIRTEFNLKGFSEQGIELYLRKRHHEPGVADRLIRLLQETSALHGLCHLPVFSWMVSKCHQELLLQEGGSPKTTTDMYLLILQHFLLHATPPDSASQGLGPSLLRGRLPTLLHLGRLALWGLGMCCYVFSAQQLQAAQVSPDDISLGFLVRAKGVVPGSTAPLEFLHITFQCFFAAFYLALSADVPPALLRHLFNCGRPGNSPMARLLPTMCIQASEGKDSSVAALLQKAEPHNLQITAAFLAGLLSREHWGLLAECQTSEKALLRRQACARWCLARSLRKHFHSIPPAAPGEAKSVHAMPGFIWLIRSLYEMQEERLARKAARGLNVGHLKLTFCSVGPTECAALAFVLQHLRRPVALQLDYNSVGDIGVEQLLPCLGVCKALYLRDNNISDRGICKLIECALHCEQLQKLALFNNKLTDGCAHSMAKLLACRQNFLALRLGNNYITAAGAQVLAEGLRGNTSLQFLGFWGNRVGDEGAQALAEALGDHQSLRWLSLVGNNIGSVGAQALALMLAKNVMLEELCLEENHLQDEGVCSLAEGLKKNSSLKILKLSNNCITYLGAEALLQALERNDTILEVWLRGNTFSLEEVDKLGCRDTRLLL
Procedure, shortened: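 Vesicles: about 1 × 10^8 HEK293T-Nod2Myc/tet-op cells in ice-cold HBSS with EDTA-free protease inhibitors, probe-sonicated to clarity, passed through a 220 nm filter (2 h, 6000g, 4 °C). Filtrate stored at 4 °C up to 4 days. Checked by DLS, FM1-43FX lipid stain and Western blot. Fixed vesicle amount plus ligand titration, 40 min dark, RT. BSI chip at 25 °C. Referenced to NOD2-negative HEK293T vesicles; single-site Langmuir fit. Competition: 10 μM excess ligand preincubation, then titration.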

T1 sequence (Q9HC29 whole entry): as above

| Structure (SMILES) | Kd (purified WT NOD2 [1]) [nM] | Kd (purified WT NOD2 [2]) [nM] | Kd [3] [nM] | relative binding strength [3] | BSI signal on titration after preincubation with excess ligand 2 [3] | binding to NOD2 in the native-membrane environment (in words) [3] |
| --- | --- | --- | --- | --- | --- | --- |
| CC(=O)N[C@@H]1[C@@H](O[C@H](C)C(=O)N[C@@H](C)C(=O)N[C@@H](CCC(=O)O)C(N)=O)[C@H](O)[C@@H](CN)O[C@@H]1O [ligand 3, 6-amino-MDP-(LL)] | 10 to 18 | 1 to 6 | 3 to 30 | strong | – | bind with high affinity |
| COC(=O)[C@@H](C)O[C@H]1[C@H](O)[C@@H](CO)OC(O)[C@@H]1NC(C)=O (some centres unmarked) [ligand 23, N-acetyl muramyl methyl ester] | – | – | – | – | – | bound with similar high affinity |
| CC(=O)N[C@@H]1[C@@H](O[C@H](C)C(=O)N[C@@H](C)C(=O)O)[C@H](O)[C@@H](CN)O[C@@H]1O [ligand 18] | 24 to 36 | 15 to 30 | – | strong | – | indications of binding but unusual curves |
| CC(=O)N[C@@H]1[C@@H](O[C@H](C)C(=O)N[C@@H](C)C(=O)N[C@H](CCC(=O)O)C(N)=O)[C@H](O)[C@@H](CN)O[C@@H]1O [ligand 2, 6-amino-MDP-(LD)] | 4 to 10 | 2 to 10 | 3 to 30 | strong | no BSI signal | bind with high affinity |
| CC(=O)N[C@H]1C(O)O[C@H](CO)[C@@H](O)[C@@H]1O[C@H](C)C(=O)O (some centres unmarked) [N-acetyl-muramic acid, reference compound] | – | – | – | – | – | did not bind; also recorded: does not bind or activate |
| N[C@H](CCC(=O)N[C@H](CCC[C@H](N)C(=O)O)C(=O)O)C(=O)O [iE-DAP, reference compound] | – | – | – | – | – | did not bind |

Now from value to compound, other results behind:

| Kd (purified WT NOD2 [1]) [nM] | Kd (purified WT NOD2 [2]) [nM] | Kd [3] [nM] | relative binding strength [3] | BSI signal on titration after preincubation with excess ligand 2 [3] | Structure (SMILES) | binding to NOD2 in the native-membrane environment (in words) [3] |
| --- | --- | --- | --- | --- | --- | --- |
| 16 to 30 | 8 to 20 | 3 to 30 | strong | – | COC(=O)[C@H](C)NC(=O)[C@@H](C)O[C@H]1[C@H](O)[C@@H](CN)O[C@H](O)[C@@H]1NC(C)=O [ligand 19] | bind with high affinity; also recorded: strongly bound |
| 12 to 24 | 2 to 10 | 50 to 200 | weak | no BSI signal | COC(=O)[C@@H](C)O[C@H]1[C@H](O)[C@@H](CN)O[C@H](O)[C@@H]1NC(C)=O [ligand 20] | bind with weak affinity; also recorded: weakly bound |
